In ChEMBL document CHEMBL1914452, “Arene- and quinoline-sulfonamides as novel 5-HT7 receptor ligands” (Bioorg Med Chem, 2011):

How the values were obtained:
[1] = target: T1, 5-hydroxytryptamine receptor 1A (Rattus norvegicus, UniProt P19327); assay: Displacement of [3H]-8-OH-DPAT from 5-HT1A receptor in rat hippocampus by liquid scintillation counting; assay type: tissue-based
T1 sequence (P19327 whole entry): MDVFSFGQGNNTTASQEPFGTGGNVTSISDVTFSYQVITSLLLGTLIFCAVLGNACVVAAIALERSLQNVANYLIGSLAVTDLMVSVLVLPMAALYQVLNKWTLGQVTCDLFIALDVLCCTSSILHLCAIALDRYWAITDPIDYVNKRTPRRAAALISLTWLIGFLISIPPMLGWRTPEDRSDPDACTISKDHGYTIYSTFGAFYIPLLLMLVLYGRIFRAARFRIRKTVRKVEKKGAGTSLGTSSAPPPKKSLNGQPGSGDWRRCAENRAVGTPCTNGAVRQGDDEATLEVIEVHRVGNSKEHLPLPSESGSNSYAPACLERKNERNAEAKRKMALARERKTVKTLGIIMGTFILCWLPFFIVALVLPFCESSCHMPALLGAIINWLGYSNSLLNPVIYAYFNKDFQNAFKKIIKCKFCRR
Summary of the method: (§1)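 Competition binding with 7–9 compound concentrations, each run in triplicate. 5-HT1A, 5-HT2A and α1 sites were native. 5-HT6 used [3H]-LSD and 5-HT7 used [3H]-5-CT, both on cloned human receptors stably expressed in HEK293 cells. After incubation, samples were vacuum-filtered through GF/B filters and washed with ice-cold buffer. Bound radioactivity was counted by liquid scintillation.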

[2] = target: 5-hydroxytryptamine receptor 2A (Rattus norvegicus, UniProt P14842); assay: Displacement of [3H]-ketanserin from 5-HT2A receptor in rat cortex by liquid scintillation counting; summary of the method: as §1
5-hydroxytryptamine receptor 2A, sequence (P14842 whole entry): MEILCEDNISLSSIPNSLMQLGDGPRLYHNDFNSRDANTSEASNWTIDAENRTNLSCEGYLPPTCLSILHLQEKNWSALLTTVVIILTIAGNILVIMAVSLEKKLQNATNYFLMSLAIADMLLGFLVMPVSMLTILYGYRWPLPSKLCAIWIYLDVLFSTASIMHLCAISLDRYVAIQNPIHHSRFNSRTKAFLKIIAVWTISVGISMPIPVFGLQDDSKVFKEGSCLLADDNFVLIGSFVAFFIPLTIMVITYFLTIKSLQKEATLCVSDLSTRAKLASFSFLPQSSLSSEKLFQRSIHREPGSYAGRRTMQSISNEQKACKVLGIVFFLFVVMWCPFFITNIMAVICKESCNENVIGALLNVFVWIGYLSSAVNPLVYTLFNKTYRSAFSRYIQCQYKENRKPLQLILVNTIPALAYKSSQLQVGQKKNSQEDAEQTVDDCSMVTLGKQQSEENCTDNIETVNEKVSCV

[3] = target: T2, 5-hydroxytryptamine receptor 7 (Homo sapiens, UniProt P34969); assay: Displacement of [3H]-5-CT from human 5-HT7 receptor expressed in HEK293 cells after 1 hr by liquid scintillation counting; assay type: cell-based; summary of the method: as §1
T2 sequence (P34969 whole entry): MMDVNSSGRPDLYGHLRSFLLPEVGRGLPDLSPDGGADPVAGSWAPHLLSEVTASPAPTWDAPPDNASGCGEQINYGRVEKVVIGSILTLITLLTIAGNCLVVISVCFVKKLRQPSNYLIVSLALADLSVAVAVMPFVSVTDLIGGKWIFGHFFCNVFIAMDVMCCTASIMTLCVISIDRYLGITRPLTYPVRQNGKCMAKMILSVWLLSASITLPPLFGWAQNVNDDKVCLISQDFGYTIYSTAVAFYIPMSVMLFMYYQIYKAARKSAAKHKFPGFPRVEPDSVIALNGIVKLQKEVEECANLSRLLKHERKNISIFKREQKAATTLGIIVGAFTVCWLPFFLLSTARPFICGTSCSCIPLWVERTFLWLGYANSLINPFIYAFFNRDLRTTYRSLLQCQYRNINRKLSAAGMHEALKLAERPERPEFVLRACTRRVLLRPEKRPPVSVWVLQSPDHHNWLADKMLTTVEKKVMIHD

[4] = target: 5-hydroxytryptamine receptor 6 (Homo sapiens, UniProt P50406); assay: Displacement of [3H]-LSD from human 5-HT6 receptor expressed in HEK293 cells after 1 hr by liquid scintillation counting; assay type: cell-based; summary of the method: as §1
5-hydroxytryptamine receptor 6, sequence (P50406 whole entry): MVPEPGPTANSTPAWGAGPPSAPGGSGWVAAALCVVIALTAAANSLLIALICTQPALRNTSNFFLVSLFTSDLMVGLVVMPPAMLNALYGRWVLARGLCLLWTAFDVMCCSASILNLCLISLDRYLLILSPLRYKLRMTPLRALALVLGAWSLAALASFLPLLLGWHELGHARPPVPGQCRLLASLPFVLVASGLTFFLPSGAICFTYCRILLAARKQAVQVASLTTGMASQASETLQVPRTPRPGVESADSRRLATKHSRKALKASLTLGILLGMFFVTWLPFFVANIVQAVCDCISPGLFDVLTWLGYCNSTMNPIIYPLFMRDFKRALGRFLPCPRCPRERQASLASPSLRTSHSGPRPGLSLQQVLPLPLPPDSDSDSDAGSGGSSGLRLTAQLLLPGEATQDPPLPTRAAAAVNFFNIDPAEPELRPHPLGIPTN

HEK293 = assay: Selectivity ratio of Ki for 5-HT1A receptor in rat hippocampus to Ki for human 5-HT7 receptor expressed in HEK293 cells; assay type: cell-based
[5] = target: T3, Adrenergic receptor alpha-1 (Rattus norvegicus, UniProt P15823+P23944+P43140); assay: Displacement of [3H]-prazosin from alpha 1 receptor in rat cortex by liquid scintillation counting; summary of the method: as §1
T3 sequence (P15823 whole entry): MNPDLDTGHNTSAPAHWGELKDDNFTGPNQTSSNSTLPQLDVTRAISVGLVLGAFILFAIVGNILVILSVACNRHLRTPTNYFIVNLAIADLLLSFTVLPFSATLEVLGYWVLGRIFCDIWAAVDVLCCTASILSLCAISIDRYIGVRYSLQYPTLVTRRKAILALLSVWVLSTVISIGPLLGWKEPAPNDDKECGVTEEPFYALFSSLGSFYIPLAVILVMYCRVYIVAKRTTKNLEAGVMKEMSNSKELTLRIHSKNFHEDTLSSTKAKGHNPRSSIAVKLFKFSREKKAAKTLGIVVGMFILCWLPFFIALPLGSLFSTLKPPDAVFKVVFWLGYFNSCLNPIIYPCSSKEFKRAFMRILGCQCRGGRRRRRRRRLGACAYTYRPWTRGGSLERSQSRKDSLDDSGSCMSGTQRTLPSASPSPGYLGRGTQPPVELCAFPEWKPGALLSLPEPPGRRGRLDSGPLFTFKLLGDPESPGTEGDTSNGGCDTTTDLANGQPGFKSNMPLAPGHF
T3 sequence (P23944 whole entry): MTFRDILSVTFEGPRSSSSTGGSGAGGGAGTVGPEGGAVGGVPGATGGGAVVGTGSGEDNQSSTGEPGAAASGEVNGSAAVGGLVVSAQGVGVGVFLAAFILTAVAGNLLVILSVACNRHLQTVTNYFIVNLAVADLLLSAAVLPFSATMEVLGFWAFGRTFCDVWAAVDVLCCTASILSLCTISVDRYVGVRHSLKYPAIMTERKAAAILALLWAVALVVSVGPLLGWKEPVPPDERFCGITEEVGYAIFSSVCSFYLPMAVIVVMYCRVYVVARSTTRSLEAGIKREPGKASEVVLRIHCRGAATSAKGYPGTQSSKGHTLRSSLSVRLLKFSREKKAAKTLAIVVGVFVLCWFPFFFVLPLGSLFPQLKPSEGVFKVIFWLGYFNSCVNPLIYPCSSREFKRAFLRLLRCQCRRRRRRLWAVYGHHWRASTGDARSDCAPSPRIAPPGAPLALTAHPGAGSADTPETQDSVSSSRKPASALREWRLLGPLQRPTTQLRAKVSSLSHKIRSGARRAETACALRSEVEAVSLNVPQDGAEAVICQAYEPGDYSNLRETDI
T3 sequence (P43140 whole entry): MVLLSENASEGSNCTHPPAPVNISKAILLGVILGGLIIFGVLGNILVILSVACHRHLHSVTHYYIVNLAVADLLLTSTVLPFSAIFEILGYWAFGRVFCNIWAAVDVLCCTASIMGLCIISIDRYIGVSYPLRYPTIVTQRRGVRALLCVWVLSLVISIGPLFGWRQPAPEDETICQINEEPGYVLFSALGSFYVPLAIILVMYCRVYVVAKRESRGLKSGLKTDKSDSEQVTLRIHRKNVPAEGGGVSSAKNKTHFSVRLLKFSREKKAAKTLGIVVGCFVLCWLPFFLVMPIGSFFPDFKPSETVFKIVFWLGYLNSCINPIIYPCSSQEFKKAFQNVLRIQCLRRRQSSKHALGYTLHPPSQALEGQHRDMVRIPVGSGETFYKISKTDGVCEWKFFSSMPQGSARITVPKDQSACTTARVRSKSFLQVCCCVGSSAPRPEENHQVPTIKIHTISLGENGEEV

[6] = target: T2, 5-hydroxytryptamine receptor 7; assay: Antagonist activity at human 5-HT7 receptor expressed in CHO cells assessed as inhibition of serotonin-induced intracellular cAMP accumulation preincubated for 20 mins measured after 10 mins by radioimmunoassay; assay type: functional, cell-based
Mus musculus [7] = assay: Antidepressant like activity in Albino Swiss mouse assessed as reduction of immobility time at 5 mg/kg, ip administered 30 mins before test measured during final 4 mins of the 6 mins session by forced swimming test (reference value: 165 +/- 9.6 sec); assay type: functional; conditions: route intraperitoneal
Mus musculus [8] = assay: Antidepressant like activity in Albino Swiss mouse assessed as reduction of immobility time at 10 mg/kg, ip administered 30 mins before test measured during final 4 mins of the 6 mins session by forced swimming test (reference value: 165 +/- 9.6 sec); assay type: functional; conditions: route intraperitoneal
Mus musculus [9] = assay: Antidepressant like activity in Albino Swiss mouse assessed as reduction of immobility time at 20 mg/kg, ip administered 30 mins before test measured during final 4 mins of the 6 mins session by forced swimming test (reference value: 165 +/- 9.6 sec); assay type: functional; conditions: route intraperitoneal
Mus musculus [10] = assay: Antidepressant like activity in Albino Swiss mouse assessed as reduction in immobility time at 10 mg/kg, ip administered 30 mins before test measured during final 4 mins of the 6 mins session by forced swimming test; assay type: functional; parameters: scale not given: the % may be the effect or the level left; conditions: route intraperitoneal
Mus musculus [11] = assay: Neurotoxicity in Albino Swiss mouse assessed as effect on number of crossings at 10 mg/kg, ip administered 30 mins before test measured for 2 to 6 mins; assay type: toxicity, organism-based; parameters: dose 10 mg/kg, route intraperitoneal; conditions: in vivo
Summary of the method: (§2)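 Spontaneous locomotor activity in mice, recorded over 2–6 min (the swim-test observation window) or over a 30-min session. Drug was suspended in 1% aqueous Tween 80 and given ip at 10 ml/kg, 30 min beforehand, with vehicle-injected controls. Tests ran blind during the light phase (09.00–14.00 h), using 7–10 animals per dose, each used once.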

Mus musculus [12] = assay: Neurotoxicity in Albino Swiss mouse assessed as effect on number of crossings at 10 mg/kg, ip administered 30 mins before test measured for 30 mins; assay type: toxicity, organism-based; parameters: dose 10 mg/kg, route intraperitoneal; conditions: in vivo, 0.5 h; summary of the method: as §2

| Ki [1] [nM] | Ki [2] [nM] | Ki [3] [nM] | Ki [4] [nM] | SMILES | Ratio Ki (HEK293) | other results |
| --- | --- | --- | --- | --- | --- | --- |
| 305 | 590 | 228 | 8640 | O=S(=O)(NCCCCN1CCc2ccccc2C1)c1cnc2ccccc2c1 | 1.3 |  |
|  |  | 296 |  | O=S(=O)(NCCCCN1CCc2ccccc2C1)c1cccc2ccccc12 |  |  |
| 18 | 825 | 156 | 2840 | COc1ccccc1N1CCN(CCCNS(=O)(=O)c2ccc3ncccc3c2)CC1 | 0.1 |  |
| 1100 | 6280 | 13 | 1950 | CCN(CCCCN1CCC2CCCCC2C1)S(=O)(=O)c1cccc2cccnc12 (centres undefined) | 84.5 | Ki [5]: 155 nM; Kb [6]: 140 nM; Time (Mus musculus [7]): 155.2 s; Time (Mus musculus [8]): 128.1 s; Time (Mus musculus [9]): 182.3 s; Activity (Mus musculus [10]): 22%; Activity (Mus musculus [11]): Non-toxic; Activity (Mus musculus [12]): Non-toxic |
| 325 | 5090 | 187 | 14500 | CCN(CCCCN1CCC2CCCCC2C1)S(=O)(=O)c1cnc2ccccc2c1 (centres undefined) | 1.7 |  |
|  |  | 335 |  | NCCCN(CCCN1CCc2ccccc2C1)S(=O)(=O)c1ccccc1 |  |  |
|  |  | 235 |  | NCCCN(CCCCN1CCc2ccccc2C1)S(=O)(=O)c1ccccc1 |  |  |
| 25 | 1320 | 29 | 1920 | CCN(CCCN1CCN(c2ccccc2OC)CC1)S(=O)(=O)c1ccc2ncccc2c1 | 0.9 |  |
| 30 |  | 37 |  | CCN(CCCCN1CCN(c2ccccc2OC)CC1)S(=O)(=O)c1cccc2cccnc12 | 0.8 |  |
|  |  | 270 |  | O=S(=O)(NCCCN1CCc2ccccc2C1)c1ccccc1 |  |  |
|  |  | 78 |  | O=S(=O)(NCCN1CCc2ccccc2C1)c1ccc2ccccc2c1 |  |  |
|  |  | 3010 |  | NCCCN(CCN1CCc2ccccc2C1)S(=O)(=O)c1ccccc1 |  |  |
| 37 | 2160 | 90 | 1640 | COc1ccccc1N1CCN(CCCNS(=O)(=O)c2cccc3cccnc23)CC1 | 0.4 |  |
| 40 |  | 132 |  | COc1ccccc1N1CCN(CCCCNS(=O)(=O)c2ccc3ncccc3c2)CC1 | 0.3 |  |
|  |  | 64 |  | O=S(=O)(NCCCCN1CCc2ccccc2C1)c1ccc2ccccc2c1 |  |  |
| 3570 |  | 1260 |  | O=S(=O)(NCCCCN1CCC2CCCCC2C1)c1cccc2cccnc12 (centres undefined) | 2.8 |  |
|  |  | 19 |  | CCN(CCCN1CCN(c2ccccc2OC)CC1)S(=O)(=O)c1ccc(C)cc1 |  |  |

| Ki [1] [nM] | Ki [2] [nM] | Ki [3] [nM] | Ki [4] [nM] | SMILES | Ratio Ki (HEK293) | other results |
| --- | --- | --- | --- | --- | --- | --- |
|  |  | 267 |  | NCCN(CCCN1CCc2ccccc2C1)S(=O)(=O)c1ccccc1 |  |  |
| 53 |  | 55 |  | COc1ccccc1N1CCN(CCCCNS(=O)(=O)c2cccc3cccnc23)CC1 | 0.9 |  |
| 9.3 |  | 38 |  | CCN(CCCCN1CCN(c2ccccc2OC)CC1)S(=O)(=O)c1cnc2ccccc2c1 | 0.2 |  |
|  |  | 80 |  | O=S(=O)(NCCCN1CCc2ccccc2C1)c1ccc2ccccc2c1 |  |  |
|  |  | 360 |  | COc1cccc2c1CCN(CCCNS(=O)(=O)c1cccc3ccccc13)C2 |  |  |
| 313 | 1790 | 33 | 4590 | CCN(CCCCCN1CCC2CCCCC2C1)S(=O)(=O)c1cccc2cccnc12 (centres undefined) | 9.5 | Ki [5]: 92 nM; Kb [6]: 1300 nM; Time (Mus musculus [7]): 144.8 s; Time (Mus musculus [8]): 158.6 s; Time (Mus musculus [9]): 181.2 s |
|  |  |  |  | CC1CCN(CC[C@H]2CCCN2S(=O)(=O)c2cccc(O)c2)CC1 |  | Time (Mus musculus [7]): 136.1 s; Time (Mus musculus [8]): 110.8 s; Time (Mus musculus [9]): 139.3 s; Activity (Mus musculus [10]): 33%; Activity (Mus musculus [11]): Non-toxic; Activity (Mus musculus [12]): Non-toxic |
| 1450 |  | 995 |  | O=S(=O)(NCCCCN1CCC2CCCCC2C1)c1cnc2ccccc2c1 (centres undefined) | 1.5 |  |
|  |  | 773 |  | O=S(=O)(NCCN1CCc2ccccc2C1)c1ccccc1 |  |  |
| 3.7 |  | 79 |  | COc1ccccc1N1CCN(CCCCNS(=O)(=O)c2cnc3ccccc3c2)CC1 | 0.05 |  |
| 21 |  | 41 |  | CCN(CCCCN1CCN(c2ccccc2OC)CC1)S(=O)(=O)c1ccc2ncccc2c1 | 0.5 |  |
| 4310 |  | 1420 |  | O=S(=O)(NCCCN1CCC2CCCCC2C1)c1ccc2ncccc2c1 (centres undefined) | 3 |  |
| 233 | 1520 | 224 | 8250 | O=S(=O)(NCCCCN1CCc2ccccc2C1)c1ccc2ncccc2c1 | 1 |  |
| 483 | 2650 | 334 | 17500 | O=S(=O)(NCCCCN1CCc2sccc2C1)c1ccc2cccnc2c1 | 1.4 |  |
| 986 | 1080 | 506 | 17400 | O=S(=O)(NCCCCN1CCc2sccc2C1)c1cnc2ccccc2c1 | 1.9 |  |
| 271 | 4180 | 88 | 1460 | O=S(=O)(NCCCCN1CCc2ccccc2C1)c1cccc2cccnc12 | 3 |  |
|  |  | 94 |  | O=S(=O)(NCCCCN1CCc2ccccc2C1)c1ccccc1 |  |  |
